D1 mod – D1 dopamine receptor (human) allosteric modulation; B-score at 10 µM; AID 641; HEK293 D1, CRE-luciferase, dopamine EC30 potentiation; actives deviate in either direction; hit rate 5.9% among 58,000;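 active = luminescence count or its row- and column-corrected plate score outside the 99.7% band of the plate's sample wells, on either side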
hDAT+cocaine – human DAT dopamine uptake with cocaine, either direction; Q01959; LLC-PK1 hDAT cells, [14C]-dopamine uptake with cocaine IC80; actives deviate in either direction; B-score at 10 µM; hit rate 1.3% among 110,000; AID 449768;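 active = Z score or B-score, a plate-position-corrected score, falls beyond the plate's 99.7% confidence bounds, in either direction; inactive = both scores lie inside the 99.7% bounds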;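 also: scored against the spread of the other compound wells on the same plate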
Target sequence (Q01959 whole entry, looked up): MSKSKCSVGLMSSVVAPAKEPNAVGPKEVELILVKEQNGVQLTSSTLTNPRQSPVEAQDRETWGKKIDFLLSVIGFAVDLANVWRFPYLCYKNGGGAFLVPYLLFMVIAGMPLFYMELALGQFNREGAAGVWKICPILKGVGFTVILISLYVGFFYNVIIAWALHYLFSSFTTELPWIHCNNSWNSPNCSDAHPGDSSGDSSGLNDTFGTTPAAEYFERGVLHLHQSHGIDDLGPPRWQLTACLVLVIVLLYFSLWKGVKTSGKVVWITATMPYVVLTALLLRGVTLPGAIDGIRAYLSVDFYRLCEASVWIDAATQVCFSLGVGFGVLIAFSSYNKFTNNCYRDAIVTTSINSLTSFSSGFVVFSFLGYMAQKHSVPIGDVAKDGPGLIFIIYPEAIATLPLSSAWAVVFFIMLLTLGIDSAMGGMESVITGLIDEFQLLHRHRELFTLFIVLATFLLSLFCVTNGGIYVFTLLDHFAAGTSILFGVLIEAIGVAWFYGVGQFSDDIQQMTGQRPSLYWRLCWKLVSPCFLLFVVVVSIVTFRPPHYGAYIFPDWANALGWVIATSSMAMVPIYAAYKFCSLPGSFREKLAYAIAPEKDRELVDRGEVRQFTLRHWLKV
AP complement – orthogonal test for alternative complement pathway inhibitors | Human serum alternative complement pathway, LPS-coated ELISA, C3 deposition; tested in compound mixtures | inhibition, % at 5 µM | hit rate 0.08% among 62,000 | AID 1235;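 active = inhibition above 30% in each of the two pooled mixtures holding the compound, so the lower value exceeds 30%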;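 also: 0% = serum in Mg-EGTA without compound and 100% = EDTA serum blank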
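Test system – human serum alternative complement pathway, C3 deposition on LPS-coated wells · Buffer or medium – diluted human serum in Mg2+-EGTA GVB++ · Compound dosing – 5 µM each compound, pools of ten, 50 µM per pool · Schedule – 1 h serum-compound exposure at 37 °C · Measured by – Anti-C3 ELISA, OD 450 nm · Read-out basis – percent inhibition of C3 deposition onto LPS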
WNV protease inh – blocks West Nile virus NS2B-NS3 protease activity. hit rate 0.18% among 65,000. WNV NS2B-NS3 protease, fluorogenic substrate Ex360/Em465; stronger effect = lower value. z-score (concentration not given with the values); in the data active = z-score below about -3
D1 PAM confirm – confirmation of human D1 dopamine receptor allosteric modulators | AID 642 | luminescence at 10 µM | shares compounds with D1 mod | hit rate 88% among 2,200 | HEK293 D1 CRE-luciferase, dopamine EC30 potentiation; stronger effect = higher value;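 active = luminescence in either of two replicates above the same-plate mean plus 3 SD of the low-dose dopamine control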
D1 no dopamine – activates D1 CRE-luciferase signal without dopamine present | luminescence at 10 µM | HEK293 D1 CRE-luciferase, luminescence, no dopamine; stronger effect = higher value | shares compounds with D1 mod | AID 646 | hit rate 0.8% among 1,900; in the data active = luminescence above about 3900
Isoprot counter – isoproterenol response counter-screen activity for D1 modulators; shares compounds with D1 mod; HEK293 D1 CRE-luciferase, isoproterenol EC30 counter-screen; stronger effect = higher value; luminescence at 10 µM; hit rate 63% among 2,200; AID 647;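 active = luminescence in either replicate above plate mean of wells with a partly effective reference agonist dose plus 3 SD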;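 also: isoproterenol raises cAMP through native beta-adrenoceptor Gs so signal bypasses D1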
Starred values were filed as active, the others as inactive; . = no result given. The entries come from a sample that favours hits as a whole.

SMILES	D1 mod	hDAT+cocaine	AP complement	WNV protease inh	D1 PAM confirm	D1 no dopamine	Isoprot counter
CCOC(=O)c1c(N)n[nH]c1-c1ccc(OC)cc1	9*	-0.78	2	1.6	16256*	.	3172*
O=C1CC(SC(=Nc2ccccc2)Nc2ccccc2)C(=O)N1c1cccc(Cl)c1 (stereo unspecified)	.	-1.1	.	.	.	.	.
Cc1nc(SCCO)c2oc3ccccc3c2n1	7.3*	0.14	3	-1	10060*	.	3700*
COC(=O)COc1nsnc1N1CCOCC1	2.3*	0.62	-14	0.19	6088*	.	2408
O=C1COc2ccc(C(=O)c3ccccc3C(=O)NCc3ccco3)cc2N1	.	0.41	.	.	.	.	.
CCCCNC(=O)C1CCN(c2nc(OC)nc(OC)n2)CC1	.	1.8	.	.	.	.	.
CCOC(=O)c1c(NC(=O)CN2CCCCC2)sc2c1CCN(C(=O)OCC)C2	3.7*	0.47	12	-1	7072*	.	2824*
CCN(CC)CCCNc1cc2n(c(=O)n1)CCc1cc(OC)c(OC)cc1-2	0.2	0.081	12	-0.18	.	.	.
CCOC(=O)CCSc1nc(C)c2ccccc2n1	1.9*	-0.029	8	-2	6200*	1668	2904
CC1Cc2ccccc2N1C(=O)c1cc2c(=O)n3ccccc3nc2n1C (stereo unspecified)	-2.1	0.14	0	-0.2	.	.	.
Nc1nc(Nc2ccccc2Br)nc(C(F)(F)F)n1	7.3*	-0.76	8	1	15052*	1632	3612*
NCCn1c(-c2ccccc2)cc(C(=O)O)c1-c1ccccc1F	.	0.054	.	.	.	.	.
Cc1nn(C)c(Oc2ccc(Cl)cc2)c1C(=O)Nc1ccc(F)cc1F	.	-0.76	.	.	.	.	.
COc1ccc(S(=O)(=O)N2CCc3ccccc32)cc1C(=O)OCc1nnc(-c2ccccc2)o1	3.2*	0.57	14	-0.81	7576*	1476	3328*
CN(C)C(CNC(=O)c1cccnc1Sc1ccccc1)c1ccco1 (stereo unspecified)	6.6*	-0.016	1	-1.5	8824*	.	2876*
CCOC(=O)c1nnn(-c2nonc2N)c1-c1ccc(OC)cc1	11*	-0.39	22	-1.3	22732*	1492	4492*
CC(c1nnc(SCC(=O)N2CC(=O)Nc3ccccc32)n1Cc1ccccc1)N(C)C (stereo unspecified)	.	-0.45	.	.	.	.	.
COc1ccccc1CNC(=O)c1ccc(NS(=O)(=O)c2c(C)noc2C)cc1	4.2*	-0.75	11	0.73	6660*	1648	2340
COc1ccc(NC(C)=O)cc1NC(=O)CSc1nnc(-c2cccnc2)n1C	0.56	-0.59	3	-0.18	.	.	.
CC1CCCCN1C(=O)COC(=O)c1n[nH]c2ccccc12 (stereo unspecified)	.	-0.15	.	.	.	.	.
Cn1c(SCC(=O)Nc2ccc(NC(=O)c3cccs3)cc2)nnc1-c1ccncc1	.	-0.4	.	.	.	.	.
Cc1ccc(Cl)cc1NC(=O)CSC(N)=O	.	0.21	.	.	.	.	.
Cc1cc(C)n(CCc2nc(-c3ccco3)cs2)n1	.	0.0031	.	.	.	.	.
CC1(C)CSC(=S)N1S(=O)(=O)c1ccccc1	-1.3	-0.49	11	-0.17	.	.	.
O=C1C(Cl)=C(NCC2CCCO2)C(=O)N1Cc1ccccc1 (stereo unspecified)	4.8*	-0.63	8	-0.85	9896*	1724	3576
SMILES	D1 mod	hDAT+cocaine	AP complement	WNV protease inh	D1 PAM confirm	D1 no dopamine	Isoprot counter
C=CCNc1sc(C(=O)c2ccccc2)c(N)c1C#N	.	-0.072	.	.	.	.	.
Cc1[nH]c(C(=O)N2CCCCC2)c(C)c1C(=O)NC1CCCCC1	0.074	.	21	-1	.	.	.
COC(=O)c1sccc1NC(=O)c1ccncc1	11*	-0.39	7	-0.82	14580*	1608	4076*
COc1ccc(-c2nnc(CSc3nc4ccccc4c(=O)n3CC(C)C)o2)cc1OC	5.8*	-0.13	8	-0.76	6848*	.	3892*
CN1C(=S)SC(/[N+]([O-])=C\c2ccccc2)C1(C)C (stereo unspecified)	.	-1.4	.	.	.	.	.
CCc1ccc(C2=Nn3c(nnc3-c3cccs3)SC2)cc1	8.8*	-0.2	23	1.4	6272*	976	2468
Cn1c(=O)c2c(-c3ccc(C(C)(C)C)cc3)n(N3CCOCC3)cc2n(C)c1=O	3.8*	-0.36	14	0.2	9948*	1848	2940
c1csc(-c2nn3c(C4COc5ccccc5O4)nnc3s2)c1 (stereo unspecified)	8.6*	-0.092	20	-0.95	18120*	1676	4616*
Nc1nc(CN2CCN(Cc3ccccc3)CC2)nc(Nc2ccccc2)n1	.	0.69	.	.	.	.	.
CN(C)C(=O)CSc1nc(SCC(=O)N(C)C)n(-c2ccccc2)n1	0.18	-0.75	13	-0.81	.	.	.
COc1ccc2[nH]c3c(NCCN(C(C)C)C(C)C)ncnc3c2c1	-1.9	1.7	-25	0.86	.	.	.
COc1ccc(N2CCN(c3ccc(NC(=O)c4ccc5c(c4)OCO5)cc3C#N)CC2)cc1	6.4*	0.34	-5	-0.57	5936	.	2328
c1ccc(-c2nc(-c3ccccn3)no2)cc1	.	0.65	.	.	.	.	.
O=C(Nc1cc(Cl)ccc1N1CCOCC1)c1cnccn1	3.1*	-0.94	0	1.3	7880*	1408	2988
COc1ccc(-c2csc(NC(=O)c3cc(C)on3)c2C#N)cc1OC	10*	0.46	16	-2	17944*	1716	3748*
CC(C)(C)C1=Nn2c(nnc2-c2ccccc2F)SC1	21*	0.0048	20	2	20880*	.	3812*
COc1cc(-c2ccc3oc(-c4ccsc4)cc3c2)cc(OC)c1OC	.	-0.33	.	.	.	.	.
Cc1cccc(-c2nnc3n2N=C(c2ccccc2Br)CS3)c1	8.1*	0.83	-20	-0.94	17404*	1544	6836*
Clc1cccc(Nc2c3c(nc4ncnn24)CCC3)c1	4.7*	0.057	13	1.6	8280*	1584	3144
N#Cc1c(N)sc(=S)c2c1CCN(Cc1ccccc1)C2	-0.29	0.099	11	1.1	.	.	.
CCOC(=O)CSC1=C(C#N)C(c2ccc(Cl)cc2)CC(=O)N1 (stereo unspecified)	3.5	-0.42	7	-0.15	.	.	.
BrC(=C\c1ccccc1)/C=N/N1CCN(c2ccccn2)CC1	.	0.36	.	.	.	.	.
CN(C(=O)CSc1nc(N)nn1-c1ccccc1)c1ccccc1	11*	2.1	11	2	6016	1696	2588
CC(=O)NCCn1c(SCc2cc(=O)n3cc(Cl)ccc3n2)nc2ccccc2c1=O	3.7*	1.4	12	0.06	8148*	1496	3584*
O=C(CCCCn1c(=O)c2ccccc2n(CC(=O)Nc2ccc(F)cc2)c1=O)NCc1ccco1	1.3	-0.41	15	-1.2	.	.	.
Cc1cccc(-c2c3c(=O)n(C)c(=O)n(C)c3cn2C(C)(C)C)c1	1.6	0.89	18	-1.4	.	.	.
